Substrate: Nc1nc2[nH]cnc2c(=O)[nH]1
Test: Activity at GDA by colorimetric assay
How it was run: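 Purified rabbit liver guanine deaminase, 8 × 10^-3 U, incubated with guanine at 2, 5, 7, 10, 12, 15, 17 and 20 µM plus inhibitor at 8 or 20 µM. Run in TBS (25 mM Tris-HCl, 137 mM NaCl, 2.7 mM KCl) at pH 7.4 and 25 °C. Guanine hydrolysis followed as OD change at 245 nm. Kinetic constants taken from Lineweaver–Burk plots (1/V vs 1/S).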

B1: Guanine deaminase (Homo sapiens), Q9Y2T3 (protein)
chain: MCAAQMPPLAHIFRGTFVHSTWTCPMEVLRDHLLGVSDSGKIVFLEEASQQEKLAKEWCFKPCEIRELSHHEFFMPGLVDTHIHASQYSFAGSSIDLPLLEWLTKYTFPAEHRFQNIDFAEEVYTRVVRRTLKNGTTTACYFATIHTDSSLLLADITDKFGQRAFVGKVCMDLNDTFPEYKETTEESIKETERFVSEMLQKNYSRVKPIVTPRFSLSCSETLMGELGNIAKTRDLHIQSHISENRDEVEAVKNLYPSYKNYTSVYDKNNLLTNKTVMAHGCYLSAEELNVFHERGASIAHCPNSNLSLSSGFLNVLEVLKHEVKIGLGTDVAGGYSYSMLDAIRRAVMVSNILLINKVNEKSLTLKEVFRLATLGGSQALGLDGEIGNFEVGKEFDAILINPKASDSPIDLFYGDFFGDISEAVIQKFLYLGDDRNIEEVYVGGKQVVPFSSSV
- Km: 11.2 µM

Reference: ChEMBL document CHEMBL1221368, “Identification of small molecule compounds with higher binding affinity to guanine deaminase (cypin) than guanine” (Bioorg Med Chem, 2010)
